Source: BindingDB's records for doi:10.1021/jm9900321 (Dupont Pharmaceuticals, 2000)

Legend:
[1] = target: T1, Integrin alpha-IIb/beta-3 (Homo sapiens, UniProt P08514+P05106); assay: Inhibition of platelet aggregation in human gel-purified platelets containing fibrinogen (GPP+Fg).
How it was run: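 Platelets are gel-filtered from human PRP on sepharose (2×10⁸ platelets/mL). They are assayed with 1 mM CaCl₂ and 1 mg/mL fibrinogen across a range of test-agent concentrations, and IC₅₀ is calculated from the inhibition curve.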

[2] = Inhibition of platelet aggregation in human platelet rich plasma (PRP)
[3] = target: T1, Integrin alpha-IIb/beta-3; assay: Inhibition of platelet aggregation in human platelet rich plasma (PRP)
How it was run: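 Human PRP is obtained by centrifuging blood at 150g for 10 min; platelet-poor plasma serves as the 100% transmittance blank. PRP at 2×10⁸ platelets/mL is preincubated with test agent at several concentrations for 8 min. It is then stimulated with ADP (10 μM final), and aggregation is followed as light transmittance over time to derive IC₅₀.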

T1 sequence (P05106 27-788 limits assumed): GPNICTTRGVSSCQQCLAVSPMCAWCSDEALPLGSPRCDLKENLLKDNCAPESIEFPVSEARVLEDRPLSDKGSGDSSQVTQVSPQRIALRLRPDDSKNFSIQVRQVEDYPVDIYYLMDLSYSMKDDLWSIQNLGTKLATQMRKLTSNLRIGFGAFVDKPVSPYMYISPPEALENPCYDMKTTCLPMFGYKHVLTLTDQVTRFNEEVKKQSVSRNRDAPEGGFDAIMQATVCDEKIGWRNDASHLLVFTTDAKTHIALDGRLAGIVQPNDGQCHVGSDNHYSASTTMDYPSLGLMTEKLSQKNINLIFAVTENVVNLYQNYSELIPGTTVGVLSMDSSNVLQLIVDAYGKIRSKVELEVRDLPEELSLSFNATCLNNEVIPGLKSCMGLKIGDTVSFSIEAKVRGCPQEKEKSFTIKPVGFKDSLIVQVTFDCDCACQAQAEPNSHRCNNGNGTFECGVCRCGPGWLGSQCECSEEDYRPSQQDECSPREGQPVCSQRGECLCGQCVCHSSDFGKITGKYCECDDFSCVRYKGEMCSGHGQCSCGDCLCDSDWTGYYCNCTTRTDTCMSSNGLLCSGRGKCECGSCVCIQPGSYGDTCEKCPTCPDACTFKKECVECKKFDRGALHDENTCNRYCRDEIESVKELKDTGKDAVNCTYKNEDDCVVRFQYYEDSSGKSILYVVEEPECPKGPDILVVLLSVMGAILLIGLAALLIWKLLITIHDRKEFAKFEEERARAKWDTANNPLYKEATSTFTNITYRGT
T1 sequence (P08514 32-887 limits assumed): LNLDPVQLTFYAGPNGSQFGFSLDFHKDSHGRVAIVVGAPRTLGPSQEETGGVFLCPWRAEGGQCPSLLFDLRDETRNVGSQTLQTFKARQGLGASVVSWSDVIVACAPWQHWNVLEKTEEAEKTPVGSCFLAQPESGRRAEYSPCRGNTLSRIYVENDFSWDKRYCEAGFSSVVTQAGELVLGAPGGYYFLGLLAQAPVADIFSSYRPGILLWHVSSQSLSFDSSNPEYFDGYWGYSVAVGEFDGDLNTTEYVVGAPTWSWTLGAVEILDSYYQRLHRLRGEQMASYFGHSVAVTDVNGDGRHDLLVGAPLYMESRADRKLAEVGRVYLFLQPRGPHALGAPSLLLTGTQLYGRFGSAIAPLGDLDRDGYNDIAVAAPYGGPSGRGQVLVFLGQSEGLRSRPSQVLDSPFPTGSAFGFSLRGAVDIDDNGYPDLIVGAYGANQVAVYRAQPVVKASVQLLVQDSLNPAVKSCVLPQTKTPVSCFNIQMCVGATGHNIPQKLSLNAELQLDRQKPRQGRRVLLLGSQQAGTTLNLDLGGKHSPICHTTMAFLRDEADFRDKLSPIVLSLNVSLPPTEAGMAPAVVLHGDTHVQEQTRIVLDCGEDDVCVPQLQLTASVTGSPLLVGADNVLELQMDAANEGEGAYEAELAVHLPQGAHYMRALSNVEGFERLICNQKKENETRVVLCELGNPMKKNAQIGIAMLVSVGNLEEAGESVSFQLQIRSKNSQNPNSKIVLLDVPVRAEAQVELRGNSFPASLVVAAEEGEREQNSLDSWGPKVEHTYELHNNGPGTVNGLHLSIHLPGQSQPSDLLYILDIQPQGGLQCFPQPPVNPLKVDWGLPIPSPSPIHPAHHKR
T1 sequence (P08514 891-1039 limits assumed): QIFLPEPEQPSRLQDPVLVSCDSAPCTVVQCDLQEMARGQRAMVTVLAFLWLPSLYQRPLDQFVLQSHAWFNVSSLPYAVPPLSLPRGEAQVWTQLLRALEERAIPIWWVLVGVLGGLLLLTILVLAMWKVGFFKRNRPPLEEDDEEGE

Compound	IC50 [1]	IC50 [2]	IC50 [3]
N=C(N)c1ccc(C2=NO[C@@H](CC(=O)NCCC(=O)O)C2)cc1	0.14 µM	0.24 µM	
Cc1cc(C)c(S(=O)(=O)N[C@H](CNC(=O)C2=NOC(CCCCNc3ncc[nH]3)C2)C(=O)O)c(C)c1 (stereo partly specified)	28 µM	68 µM	
O=C(NC[C@H](NS(=O)(=O)c1c(Cl)cccc1Cl)C(=O)O)C1=NOC(CCCCNc2ncc[nH]2)C1 (stereo partly specified) [2-(2,6-Dichloro-benzenesulfonylamino)-3-({5-[4-(1H-imidazol-2-ylamino)-butyl]-4,5-dihydro-isoxazole-3-carbonyl}-amino)-propionic acid]	0.19 µM	0.35 µM	
Cc1cccc(Cl)c1S(=O)(=O)N[C@@H](CNC(=O)C1=NOC(CCCCNc2ncc[nH]2)C1)C(=O)O (stereo partly specified) [2-(2-Chloro-6-methyl-benzenesulfonylamino)-3-({5-[4-(1H-imidazol-2-ylamino)-butyl]-4,5-dihydro-isoxazole-3-carbonyl}-amino)-propionic acid]		0.39 µM	
O=C(NC[C@H](NS(=O)(=O)c1c(Cl)cc(-c2ccccc2)cc1Cl)C(=O)O)C1=NOC(CCCCNc2ncc[nH]2)C1 (stereo partly specified) [2-(3,5-Dichloro-biphenyl-4-sulfonylamino)-3-({5-[4-(1H-imidazol-2-ylamino)-butyl]-4,5-dihydro-isoxazole-3-carbonyl}-amino)-propionic acid]		1.6 µM	
Cc1cc(-c2ccccc2)cc(C)c1S(=O)(=O)N[C@@H](CNC(=O)C1=NOC(CCCCNc2ncc[nH]2)C1)C(=O)O (stereo partly specified) [2-(3,5-Dimethyl-biphenyl-4-sulfonylamino)-3-({5-[4-(1H-imidazol-2-ylamino)-butyl]-4,5-dihydro-isoxazole-3-carbonyl}-amino)-propionic acid]	0.69 µM	3.1 µM	
Cc1cc(-c2ccccc2)cc(C)c1S(=O)(=O)N[C@@H](CNC(=O)C1=NOC(CCCCNc2ccccn2)C1)C(=O)O (stereo partly specified) [2-(3,5-Dimethyl-biphenyl-4-sulfonylamino)-3-({5-[4-(pyridin-2-ylamino)-butyl]-4,5-dihydro-isoxazole-3-carbonyl}-amino)-propionic acid]		> 100 µM	
Cc1noc(C)c1S(=O)(=O)N[C@@H](CNC(=O)C1=NOC(CCCCNc2ncc[nH]2)C1)C(=O)O (stereo partly specified) [2-(3,5-Dimethyl-isoxazole-4-sulfonylamino)-3-({5-[4-(1H-imidazol-2-ylamino)-butyl]-4,5-dihydro-isoxazole-3-carbonyl}-amino)-propionic acid]		1.5 µM	
CC(C)c1ccc(S(=O)(=O)N[C@@H](CNC(=O)C2=NOC(CCCCNc3ccccn3)C2)C(=O)O)cc1 (stereo partly specified) [2-(4-Isopropyl-benzenesulfonylamino)-3-({5-[4-(pyridin-2-ylamino)-butyl]-4,5-dihydro-isoxazole-3-carbonyl}-amino)-propionic acid]		> 100 µM	
O=C(NC[C@H](NS(=O)(=O)c1ccc(-c2ccccc2)cc1)C(=O)O)C1=NOC(CCCCNc2ncc[nH]2)C1 (stereo partly specified) [2-(Biphenyl-4-sulfonylamino)-3-({5-[4-(1H-imidazol-2-ylamino)-butyl]-4,5-dihydro-isoxazole-3-carbonyl}-amino)-propionic acid]	5 µM	43 µM	
O=C(NC[C@H](NS(=O)(=O)c1cccc2ccccc12)C(=O)O)C1=NOC(CCCCNc2ccccn2)C1 (stereo partly specified) [2-(Naphthalene-1-sulfonylamino)-3-({5-[4-(pyridin-2-ylamino)-butyl]-4,5-dihydro-isoxazole-3-carbonyl}-amino)-propionic acid]		> 100 µM	
N[C@@H](CNC(=O)C1=NOC(CCCCNc2ncc[nH]2)C1)C(=O)O (stereo partly specified) [2-Amino-3-({5-[4-(1H-imidazol-2-ylamino)-butyl]-4,5-dihydro-isoxazole-3-carbonyl}-amino)-propionic acid]	47 µM	84 µM	
O=C(NC[C@H](NS(=O)(=O)c1ccccc1)C(=O)O)C1=NOC(CCCCNc2ccccn2)C1 (stereo partly specified) [2-Benzenesulfonylamino-3-({5-[4-(pyridin-2-ylamino)-butyl]-4,5-dihydro-isoxazole-3-carbonyl}-amino)-propionic acid]	18 µM	30 µM	
O=C(N[C@@H](CNC(=O)C1=NOC(CCCCNc2ccccn2)C1)C(=O)O)OCc1ccccc1 (stereo partly specified) [2-Benzyloxycarbonylamino-3-({5-[4-(pyridin-2-ylamino)-butyl]-4,5-dihydro-isoxazole-3-carbonyl}-amino)-propionic acid]	85 µM		> 100 µM
Cc1cc(C)c(S(=O)(=O)N[C@@H](CNC(=O)C2=NOC(CCCCNS(N)(=O)=O)C2)C(=O)O)c(C)c1 (stereo partly specified) [2-[2,4,6-trimethylphenylsulfonylamino]-3-[5-(4-aminosulfonylamino)butyl)isoxazolin-3-ylcarbonyl]amino-propionic acid]	> 100 µM		
Cc1cc(C)c(S(=O)(=O)N[C@@H](CNC(=O)C2=NOC(CCCC(=O)Nc3ncc[nH]3)C2)C(=O)O)c(C)c1 (stereo partly specified) [3-({5-[3-(1H-Imidazol-2-ylcarbamoyl)-propyl]-4,5-dihydro-isoxazole-3-carbonyl}-amino)-2-(2,4,6-trimethyl-benzenesulfonylamino)-propionic acid]	> 100 µM		
Cc1cc(C)c(S(=O)(=O)N[C@@H](CNC(=O)C2=NOC(CCCc3cnc(N)[nH]3)C2)C(=O)O)c(C)c1 (stereo partly specified) [3-({5-[3-(2-Amino-1H-imidazol-4-yl)-propyl]-4,5-dihydro-isoxazole-3-carbonyl}-amino)-2-(2,4,6-trimethyl-benzenesulfonylamino)-propionic acid]	0.18 µM	0.28 µM	
Cc1cc(C)c(S(=O)(=O)N[C@@H](CNC(=O)C2=NOC(CCCc3cccc(N)n3)C2)C(=O)O)c(C)c1 (stereo partly specified) [3-({5-[3-(6-Amino-pyridin-2-yl)-propyl]-4,5-dihydro-isoxazole-3-carbonyl}-amino)-2-(2,4,6-trimethyl-benzenesulfonylamino)-propionic acid]		78 µM	
Cc1cc(C)c(S(=O)(=O)N[C@@H](CNC(=O)C2=NOC(CCCCNc3ncc[nH]3)C2)C(=O)O)c(C)c1 (stereo partly specified) [3-({5-[4-(1H-Imidazol-2-ylamino)-butyl]-4,5-dihydro-isoxazole-3-carbonyl}-amino)-2-(2,4,6-trimethyl-benzenesulfonylamino)-propionic acid]		0.85 µM	
O=C(NC[C@H](NS(=O)(=O)c1cccc2ccccc12)C(=O)O)C1=NOC(CCCCNc2ncc[nH]2)C1 (stereo partly specified) [3-({5-[4-(1H-Imidazol-2-ylamino)-butyl]-4,5-dihydro-isoxazole-3-carbonyl}-amino)-2-(naphthalene-1-sulfonylamino)-propionic acid]	0.57 µM	7.8 µM	
Cc1cc(C)c(S(=O)(=O)N[C@@H](CNC(=O)C2=NOC(CCCCNC3=NCCN3)C2)C(=O)O)c(C)c1 (stereo partly specified) [3-({5-[4-(4,5-Dihydro-1H-imidazol-2-ylamino)-butyl]-4,5-dihydro-isoxazole-3-carbonyl}-amino)-2-(2,4,6-trimethyl-benzenesulfonylamino)-propionic acid]	0.6 µM	0.69 µM	
Cc1cc(C)c(S(=O)(=O)N[C@@H](CNC(=O)C2=NOC(CCCCNc3nccc4ccccc34)C2)C(=O)O)c(C)c1 (stereo partly specified) [3-({5-[4-(Isoquinolin-1-ylamino)-butyl]-4,5-dihydro-isoxazole-3-carbonyl}-amino)-2-(2,4,6-trimethyl-benzenesulfonylamino)-propionic acid]	6.5 µM	78 µM	
Cc1cc(C)c(S(=O)(=O)N[C@@H](CNC(=O)C2=NOC(CCCCNc3cc4ccccc4cn3)C2)C(=O)O)c(C)c1 (stereo partly specified) [3-({5-[4-(Isoquinolin-3-ylamino)-butyl]-4,5-dihydro-isoxazole-3-carbonyl}-amino)-2-(2,4,6-trimethyl-benzenesulfonylamino)-propionic acid]	7.7 µM	11 µM	
Cc1cc(C)c(S(=O)(=O)N[C@@H](CNC(=O)C2=NOC(CCCCNc3ccccn3)C2)C(=O)O)c(C)c1 (stereo partly specified) [3-({5-[4-(Pyridin-2-ylamino)-butyl]-4,5-dihydro-isoxazole-3-carbonyl}-amino)-2-(2,4,6-trimethyl-benzenesulfonylamino)-propionic acid]	6.5 µM	16 µM	
Cc1cc(C)c(S(=O)(=O)N[C@@H](CNC(=O)C2=NOC(CCNC(=O)Nc3ncc[nH]3)C2)C(=O)O)c(C)c1 (stereo partly specified) [3-[(5-{2-[3-(1H-Imidazol-2-yl)-ureido]-ethyl}-4,5-dihydro-isoxazole-3-carbonyl)-amino]-2-(2,4,6-trimethyl-benzenesulfonylamino)-propionic acid]	32 µM	120 µM	
Cc1cc(C)c(S(=O)(=O)N[C@@H](CNC(=O)C2=NOC(CCCCNC(=N)N)C2)C(=O)O)c(C)c1 (stereo partly drawn) [3-{5-[4-amino(imino)methylaminobutyl]-4,5-dihydro-3-isoxazolylcarboxamido}-2-mesitylsulfonamido-(2S)-propanoic acid]		0.16 µM	
